Reference: publication PMC6402543 (Nature, 2018)
In brackets after ≈: the same amount, converted by molar mass. Where two headings read alike, the source gives them in different places.

Columns and labels:
[1] = tested on: L. donovani clinical isolates (LV9, SUKA 001, BHU1, DD8); type: cell-based, Leishmania donovani
THP-1 cells = assay: THP-1 host cell toxicity in the intra-macrophage assay; type: cell-based; settings: Homo sapiens, THP-1, read-out: THP-1 EC50
[2] = Rat 7-day repeat dose oral toxicology; type: in vivo, rat (male Wistar Han); settings: all doses tested
[3] = tested on: L. donovani axenic amastigotes; assay: Rate-of-kill of axenic amastigotes; type: cell-based, Leishmania donovani
Stability in hepatocytes [4] = type: in vitro ADME, rat (Sprague Dawley); settings: Rat; 0.5 μM
Procedure, shortened: (§1)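 Test compound was incubated with hepatocytes of the stated species at 0.5 µM. The read-out is intrinsic clearance (Cli), expressed as mL/min/g tissue.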

Rat pharmacokinetics = type: in vivo, Rat (male, SD)
[5] = tested on: L. donovani promastigotes (LdBOB); assay: Cell cycle analysis; type: cell-based, Leishmania donovani; settings: 5x EC50 for 8 h
Stability in hepatocytes [6] = type: in vitro ADME, dog (beagle); settings: Dog; 0.5 μM
Procedure, shortened: as §1

Stability in microsomes [7] = type: in vitro ADME; settings: Human; 0.5 μM
Procedure, shortened: (§2)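 Liver microsomes of each stated species were incubated with test compound at 0.5 µM. Intrinsic clearance (Cli) is reported in mL/min/g tissue.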

[8] = tested on: L. donovani axenic amastigotes; assay: Cidal axenic amastigote assay; type: cell-based; settings: Leishmania donovani, read-out: Cidal axenic EC50
[9] = tested on: L. donovani amastigotes (LV9); assay: In vivo efficacy, mouse model of VL; set-up: species or system Leishmania donovani; settings: 25 mg/kg bid, 10 days, oral
Procedure, shortened: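 Each treatment arm used 5 mice. Regimens were dosed once daily (uid) or twice daily (bid) for 5 or 10 days, and bid dosing for 10 days was run over a dose range. Parasite burden was scored as Leishman Donovan Units: amastigotes per 500 nucleated cells multiplied by organ weight in g. Read-out was reduction in parasite load.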

Stability in hepatocytes [10] = type: in vitro ADME; settings: Human; 0.5 μM
Procedure, shortened: as §1

[11] = Non-GLP preclinical assessment of cardiovascular effects and genotoxicity
Stability in microsomes [12] = type: in vitro ADME, rat (Sprague Dawley); settings: Rat; 0.5 μM
Procedure, shortened: as §2

Stability in microsomes [13] = type: in vitro ADME, dog (beagle); settings: Dog; 0.5 μM
Procedure, shortened: as §2

[14] = Solubility in simulated physiological media; type: physicochemical; settings: fed simulated intestinal fluid (FeSSIF), pH 6.5
Mouse pharmacokinetics = type: in vivo, Mouse (male, CD1); settings: for F% based on AUC(0-inf): mouse
Stability in hepatocytes [15] = type: in vitro ADME, mouse (CD1); settings: Mouse; 0.5 μM
Procedure, shortened: as §1

Stability in microsomes [16] = type: in vitro ADME, mouse (CD1); settings: Mouse; 0.5 μM
Procedure, shortened: as §2

[17] = tested on: L. donovani promastigotes (LdBOB); assay: Promastigote drug sensitivity assay; type: cell-based, Leishmania donovani; settings: for EC50: Leishmania donovani
[18] = tested on: L. donovani intramacrophage amastigotes (INMAC); assay: Intra macrophage drug sensitivity assay; type: cell-based, Leishmania donovani; settings: 5 RES clone 1 vs WT intramacrophage amastigotes
[19] = tested on: L. donovani amastigotes (LV9); settings: uid; cited from earlier work
[20] = male, Sprague Dawley, whole blood, iv, 1 mg/kg
[21] = male, Sprague Dawley, whole blood, po, 10 mg/kg
[22] = male, Sprague Dawley, whole blood, po, 100 mg/kg
[23] = male, Sprague Dawley, whole blood, po, 300 mg/kg
[24] = male, CD1, mouse, whole blood, iv, 1 mg/kg
[25] = male, CD1, mouse, whole blood, po, 10 mg/kg
[26] = male, CD1, mouse, whole blood, po, 100 mg/kg
[27] = male, CD1, mouse, whole blood, po, 300 mg/kg

## C[C@H]1CN(c2n[nH]c3nc(N[C@H]4CC[C@H](NS(=O)(=O)CCC(F)(F)F)CC4)ncc23)CCO1 [Compound 7]
[1]
  Variation in potency against a panel of Leishmania clinical-derived lines: less than 10 fold
THP-1 cells
  EC50: > 50000 nM
[2]
  Adverse effects (clinical chemistry and histopathology): no significant adverse effects
[3]; 0.2 μM
  Time at which compound was cytocidal: 96 h
[3]; 1.8 μM
  Time at which compound was cytocidal: 48 h
Stability in hepatocytes [4]
  Hepatocytes Cli: 0.77 mL/min/g tissue
Rat pharmacokinetics; [20]
  AUC(0-inf): 1510 ± 782 ng·h/mL
  Vd: 0.4 ± 0.1 L/kg
  clearance: 14 ± 9 mL/min/kg
  half-life: 0.4 ± 0.2 h
Rat pharmacokinetics; [21]
  AUC(0-inf): 6480 ± 2490 ng·h/mL
  Cmax: 1040 ± 261 ng/mL
  Tmax: 2 h
Rat pharmacokinetics; [22]
  AUC(0-inf): 61200 ± 23600 ng·h/mL
  Cmax: 8470 ± 3750 ng/mL
  Tmax: 7.3 h
Rat pharmacokinetics; [23]
  AUC(0-inf): 136000 ± 24800 ng·h/mL
  Cmax: 14800 ± 2680 ng/mL
  Tmax: 7.3 h
Rat pharmacokinetics; oral 10 mg/kg
  F% based on AUC(0-inf): 46 ±18%
Rat pharmacokinetics; oral 100 mg/kg
  F% based on AUC(0-inf): 40 ± 15%
Rat pharmacokinetics; oral 300 mg/kg
  F% based on AUC(0-inf): 51 ± 22%
[5]
  Effect on cell-cycle progression: accumulation of cells in G1 and in G2/M and a decrease in the proportion of cells in S phase
Stability in hepatocytes [6]
  Hepatocytes Cli: 0.31 mL/min/g tissue
Stability in microsomes [7]
  Microsomes Cli: 0.71 mL/min/g tissue
[8]
  EC50: 100 nM
[9]
  Reduction in parasite load: 99%
Stability in hepatocytes [10]
  Hepatocytes Cli: 0.5 mL/min/g tissue
[11]
  Cardiovascular effects and genotoxicity: did not reveal any issues that would prevent further development
Stability in microsomes [12]
  Microsomes Cli: <0.5 mL/min/g tissue
Stability in microsomes [13]
  Microsomes Cli: <0.4 mL/min/g tissue
[14]
  solubility at 4 h: 25 µg/mL (≈ 50.9 µM)
Mouse pharmacokinetics; [24]
  AUC(0-inf): 104 ± 26 ng·h/mL
  Vd: 4 ± 0.5 L/kg
  clearance: 169 ± 50 mL/min/kg
  half-life: 0.3 ± 0.04 h
Mouse pharmacokinetics; [25]
  AUC(0-inf): 1460 ± 362 ng·h/mL
  Cmax: 561 ± 148 ng/mL
  Tmax: 2 h
Mouse pharmacokinetics; [26]
  AUC(0-inf): 39400 ± 23800 ng·h/mL
  Cmax: 8810 ± 1970 ng/mL
  Tmax: 3 h
Mouse pharmacokinetics; [27]
  AUC(0-inf): 66200 ng·h/mL
  Cmax: 11400 ± 4210 ng/mL
  Tmax: 5 h
Mouse pharmacokinetics; oral 10 mg/kg
  F% based on AUC(0-inf): >100%
Mouse pharmacokinetics; oral 100 mg/kg
  F% based on AUC(0-inf): >100%
Mouse pharmacokinetics; oral 300 mg/kg
  F% based on AUC(0-inf): >100%
Stability in hepatocytes [15]
  Hepatocytes Cli: 0.84 mL/min/g tissue
Stability in microsomes [16]
  Microsomes Cli: 0.52 mL/min/g tissue
[17]; 4-resistant clone 1, fold resistance vs wild type
  Fold: 20
[17]; 4-resistant clone 2, fold resistance vs wild type
  Fold: 24
[17]; 4-resistant clone 3, fold resistance vs wild type
  Fold: 48
[17]; 5-resistant clone 1, fold resistance vs wild type
  Fold: 41
[17]; 5-resistant clone 2, fold resistance vs wild type
  Fold: 35
[17]; 5-resistant clone 3, fold resistance vs wild type
  Fold: 22
[17]; CRK12MUT and CYC9 co-overexpressing
  EC50 relative to WT: ~ 6 fold
[17]; CRK12MUT overexpressing
  EC50 relative to WT: ~ 3.4 fold
[17]; CRK12WT and CYC9 co-overexpressing
  EC50 relative to WT: ~ 3 fold
[17]; read-out: pEC50 (SD), 4-resistant clone 1 promastigotes (converted)
  EC50: 1580 nM
[17]; read-out: pEC50 (SD), 4-resistant clone 2 promastigotes (converted)
  EC50: 2000 nM
[17]; read-out: pEC50 (SD), 4-resistant clone 3 promastigotes (converted)
  EC50: 3980 nM
[17]; read-out: pEC50 (SD), 5-resistant clone 1 promastigotes (converted)
  EC50: 3160 nM
[17]; read-out: pEC50 (SD), 5-resistant clone 2 promastigotes (converted)
  EC50: 3160 nM
[17]; read-out: pEC50 (SD), 5-resistant clone 3 promastigotes (converted)
  EC50: 2000 nM
[17]; read-out: pEC50 (SD), Wild type (Age-matched) promastigotes (converted)
  EC50: 50.1 nM
[17]; read-out: pEC50 (SD), Wild type (Start clone) promastigotes (converted)
  EC50: 79.4 nM
[17]; Wild type (Age-matched) promastigotes, fold vs wild type
  Fold: 1
[17]; Wild type (Start clone) promastigotes, fold vs wild type
  Fold: 1
[18]
  Fold difference: 5

## CCCCCCCCCCCCCCCCOP(=O)([O-])OCC[N+](C)(C)C [miltefosine]
[19]
  ED90 in a mouse model: 27 mg/kg
